# Source: PubChem BioAssay
# Compounds with a hit are over-represented: about 1.7% of the library has one in this group of screens.
# Runt-CBFb FRET – inhibitors of human RUNX1 Runt domain binding to CBFb. AID 1496. 0.46% of 220,000 active. inhibition, % at 20 µM. Cerulean-Runt/Venus-CBFb FRET ratio 530/480, 1 h;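 active = inhibition over about 50% at 20 µM in the single-dose screen, limit read from the data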;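 note: 0% = DMSO wells and 100% = excess unlabeled CBFb competitor control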
#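 Measured by: fluorescence energy transfer, 422 nm excitation, 530/480 nm emission; Assay system: Cerulean-Runt domain; Medium: Tris pH 7.5 buffer with BSA; Measure: loss of energy transfer signal; Controls: 5 µM unlabeled CBFb as full-inhibition high control; Incubation: protein complex preformed 1 h, compound exposure 1 h, room temperature, dark.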
# Vif imaging – inhibitors of HIV Vif | HEK293T cells, Vif self-association by quenched fluorescence, imaging, 24 h | inhibition, % at 7.49 µM | 0.35% of 340,000 active | AID 602346; in the data active = inhibition above about 50%, passing the limit was not always enough; inconclusive = no clear call, values can overlap the other calls; inactive = below about 31%
# Runt-SMMHC FRET – Runt domain-CBFb-SMMHC interaction inhibition. Q01196+Q13951. Cerulean-Runt/Venus-CBFb-SMMHC FRET ratio 530/480, 1 h. inhibition, % at 20 µM. 0.74% of 220,000 active;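 active = mean inhibition across duplicate retests at 20 µM reaching about 50%, limit read from the data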;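 note: 0% = DMSO wells and 100% = wells with excess untagged CBFb-SMMHC; inhibitors lower the FRET ratio by blocking Runt binding to CBFb-SMMHC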
# Rce1 inhib – inhibitors of yeast Ras-converting enzyme. 0.27% of 290,000 active. calls only. yeast membranes, quenched prenylated peptide cleavage fluorescence. Q03530. AID 2563;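 active = fall in fluorescence gain of 50% or more versus controls, with final raw signal at or below 3038400; inconclusive = same 50% fall but final raw signal above 3038400; inactive = fall in fluorescence gain under 50%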;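 note: plate controls were neutral control wells for no effect and wells lacking membranes for full effect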
# Target sequence (Q03530 whole entry, looked up): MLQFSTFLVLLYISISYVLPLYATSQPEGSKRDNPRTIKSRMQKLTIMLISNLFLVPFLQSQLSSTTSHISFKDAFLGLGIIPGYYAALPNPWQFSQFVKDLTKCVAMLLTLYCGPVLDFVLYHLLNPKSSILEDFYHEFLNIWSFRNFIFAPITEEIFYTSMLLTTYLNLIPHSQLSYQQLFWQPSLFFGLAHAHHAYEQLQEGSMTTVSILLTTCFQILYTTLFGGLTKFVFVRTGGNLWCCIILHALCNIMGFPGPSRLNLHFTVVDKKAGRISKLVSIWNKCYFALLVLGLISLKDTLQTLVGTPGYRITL
# RanGTP-Imp inh – inhibitors of RanGTP-importin-beta interaction, primary screen, biochemical, FRET, CFP-Ran, YFP-importin-beta, homogeneous. cell-free CFP-Ran/YFP-importin-beta FRET ratio. inhibition, % (no concentration beside the values). 1.1% of 300,000 active. AID 2216;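 active = more than half of the replicate wells show a fall in the fluorescence ratio signal beyond about 16%, limit read from the data, passing the limit was not always enough; inconclusive = exactly half of the replicate wells pass the set limit; inactive = fewer than half of replicates pass the limit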;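 note: 0% = DMSO wells and 100% = Ran loaded with GDP instead of GTP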
# Numbers without * were called inactive; i = inactive; ? = inconclusive; / = no result shown; + = active, no number.
SMILES,Runt-CBFb FRET,Vif imaging,Runt-SMMHC FRET,Rce1 inhib,RanGTP-Imp inh
c1cc2c3c(cccc3c1)C(N1CCCCCC1)=N2,-17.2,0.6,60.5,i,23.4*
Cc1ccc(S(=O)(=O)N(CCC(=O)NCC(c2ccccc2)N(C)C)c2ccccc2)cc1 (stereo unspecified),/,2.8,/,/,/
NC(=S)N=Nc1c(O)n(Cc2ccccc2)c2ccccc12,-0.5,2.7,0.0,i,-0.6
CCCCN(C(=O)c1ccc(N2CCCC2=O)cc1)c1c(N)n(Cc2ccccc2)c(=O)[nH]c1=O,/,29.9,/,/,8.4
CCOc1ccc(NC(=O)CCNC(=O)Cn2ccc3ccccc3c2=O)cc1,/,?,/,i,0.9
FC(F)(F)c1cc(-c2ccco2)nc(NCc2ccccc2)n1,0.7,4.2,-4.0,/,1.9
CCOc1ccc(-c2nnc3n2N=C(c2ccc(OC)cc2)CS3)cc1,-4.8,50.4*,-14.2,i,1.8
CCC(=O)Nc1ccc(-c2nnc(SCc3ccc(C(=O)Nc4nccs4)cc3)n2CC)cc1,-1.9,67.3*,-1.1,i,2.1
CCNC(=O)[C@H]1O[C@@H](n2cnc3c(N)nc(NCCc4ccc(CCC(=O)O)cc4)nc32)[C@H](O)[C@@H]1O,1.3,63.2*,-4.9,i,6.5
CC(C)(C)NS(=O)(=O)c1ccc(CCC(=O)N2CCOCC2)cc1,1.5,16.0,1.0,i,34.8*
CCCCc1cc(=O)oc2c(CN3CCCC3)c(O)ccc12,33.9,6.5,94.8*,?,8.1
CCN(CC)C(=O)C1=C(C)N(CCC2=CCCCC2)C(=O)C(CC(=O)NC2CCCC2)C1 (stereo unspecified),/,-1.6,/,/,/
CCCCSc1nn[nH]n1,-0.9,52.0*,2.7,i,4.2
c1ccc(N2CCN(c3nc4ccccc4n4nnnc34)CC2)cc1,14.9,-3.5,30.9,i,43.6*
COC(=O)c1sccc1NC(=O)CSc1nnnn1-c1ccccc1C,0.8,-2.3,-1.3,+,0.1
Cc1ccc2c(c1)C(c1ccncc1)=NNC(c1ccc(C(C)C)cc1)=N2,-2.9,/,-1.1,/,/
NC(N)=NC1=NC(=O)/C(=C/c2ccccc2-n2cccn2)S1,1.9,-0.8,-0.8,i,2.1
CCOc1cccc(-c2c(C(=O)N/N=C/c3c(F)cccc3Cl)nnn2-c2nonc2N)c1,/,-0.6,/,+,3.9
O=C(Nc1cccnc1Oc1ccc(Cl)cc1)c1cccc2ccccc12,0.4,-2.8,2.9,+,0.0
CCN1C(=O)c2cccc3c(S(=O)(=O)Nc4nc(C)cs4)ccc1c23,-5.1,59.6*,-9.3,i,10.5
CC(=O)Nc1ccc(OCCC[n+]2ccccc2)cc1,-1.4,-1.6,-2.0,/,16.6*
CCc1ccc(-c2cc(C(F)(F)F)n3nc(C(=O)Nc4c(C)nn(Cc5ccccc5C)c4C)cc3n2)s1,7.1,7.1,11.9,i,35.0*
CCCS(=O)(=O)NC(=O)C1(C)CCCN(C(=O)C(C)(C)Oc2ccc(Cl)cc2)C1 (stereo unspecified),/,9.1,/,/,/
N/C(=N\NC(=O)c1cccs1)c1cc2ccccc2oc1=O,2.6,4.2,2.5,i,?
CCCCN(CC)CCNC(=O)c1cc2c(-c3ccc(Cl)cc3)nn(C)c2s1,/,-1.5,/,+,0.9
SMILES,Runt-CBFb FRET,Vif imaging,Runt-SMMHC FRET,Rce1 inhib,RanGTP-Imp inh
C=CCOC(=O)C1=C(C)OC(N)=C(C#N)C1c1ccc2c(c1)OCO2 (stereo unspecified),0.5,3.1,4.6,i,24.9*
COc1ccc(CCC(=O)Nc2c(C)n(C)n(-c3ccccc3)c2=O)cc1,1.1,-8.8,-0.7,i,0.7
CN1CCN(c2nc(-c3ccccc3)c3cc(Cl)ccc3n2)CC1,25.0,12.9,56.6*,i,?
Cc1ccc(S(=O)(=O)NC2CC2)cc1,/,-1.5,/,i,-2.5
CCN(CC)Cc1c(O)ccc2cc(-c3nc4ccccc4n3C)c(=O)oc12,/,9.4,/,i,131.6*
NC(=O)c1cc([N+](=O)[O-])ccc1NCc1ccc(N)cc1,/,-5.6,/,/,/
COc1ccccc1N1CCN(C(=O)CCC(=O)N2CCN(c3ccc(F)cc3)CC2)CC1,/,-11.7,/,i,3.6
CCCn1c(N)c(N(CCOC)C(=O)c2cc3ccccc3cc2OC)c(=O)[nH]c1=O,/,-2.7,/,/,/
CCCOc1ccc(-c2nn(-c3ccccc3)cc2/C=C2\SC(N)=NC2=O)cc1,-0.8,-2.7,21.1,i,18.7*
COc1cc2c(cc1C1C(C#N)=C(N)OC3=C1C(=O)CC(C)(C)C3)OCO2 (stereo unspecified),/,0.8,/,i,-1.7
C=C(C)CSc1nc2sc3c(c2c(=O)n1-c1ccc(OC)cc1)CCN(C)C3,/,/,/,+,5.0
Cc1cccc2cc(COC(=O)c3ccco3)c(=O)[nH]c12,0.0,63.6*,-3.5,i,-1.0
Cc1c(-c2cccc(Cl)c2)nc2ccccc2c1C(=O)OC/C(O)=C(\C#N)c1nc2ccccc2[nH]1,23.2,-4.1,53.9*,i,-0.1
CCCn1c(SCC(=O)NNC(=O)c2ccc(C)cc2)nnc1C(C)C,/,55.2*,/,i,1.4
CCOc1ncccc1C(=O)OCc1cccc([N+](=O)[O-])c1,-1.0,0.2,-4.9,i,?
CC(C)(C)OC(=O)N1CCc2onc(-c3ccccc3F)c2C1=O,/,-1.1,/,/,/
Cc1ccc(NC(=O)CN2C(=O)c3ccccc3C2=O)nc1,-1.1,-4.2,-2.1,i,4.1
COCCn1c(-c2cccs2)nc2nc3ccccc3nc21,41.4,-8.9,86.6*,i,7.2
CN1CCN(C(=O)c2cc3c(=O)n4ccccc4nc3s2)CC1,/,-8.7,/,i,19.7*
CC(C)(O)C1Cc2cc(/C=C/C(=O)O)c(O)cc2O1 (stereo unspecified),32.0,-6.0,63.1*,i,-2.6
COCC(C)N1CCC(n2nccc2NC(=O)CCOc2ccccc2)CC1 (stereo unspecified),/,1.4,/,/,3.9
O=C(O)c1cc(N/N=C/C=C/c2ccccc2)ccc1Cl,38.8,1.2,87.4*,i,-2.3
COc1ccc(C2C(C)C3(O)CC(C#N)(C(=O)N3)C2(C#N)C#N)cc1 (stereo unspecified),-1.9,8.5,-1.1,i,-1.3
Cc1ccccc1Oc1nc2c(C)cccn2c(=O)c1/C=C(\C#N)C(=O)NC1CCS(=O)(=O)C1 (stereo unspecified),112.7*,-13.5,75.6*,i,13.0
COc1ccc(CNC(=O)c2cc3c(=O)n4ccccc4nc3n(Cc3cccnc3)c2=N)cc1,71.6*,24.2,150.1*,i,71.9*
SMILES,Runt-CBFb FRET,Vif imaging,Runt-SMMHC FRET,Rce1 inhib,RanGTP-Imp inh
CSc1nc(NCC(C)O)c2c3c(sc2n1)CN(C)CC3 (stereo unspecified),/,-3.9,/,+,2.7
CCOC(CCn1c(SCC(=O)NC2CCCC2)nc2ccccc2c1=O)OCC,/,-6.6,/,i,-2.7
O=C(COc1ccc(F)cc1)N1CCC(Cc2ccccc2)CC1,/,-4.8,/,i,-0.1
COc1ccccc1CNC(=O)CSC1=NCCS1,1.3,58.3*,2.9,i,-2.5
Oc1ccc(-c2nc3ccccn3c2NCc2ccc3c(c2)OCO3)cc1,-3.2,19.1,-2.1,+,/
CCCC1OC23CCCCC2C(C#N)(C(=N)O3)C1(C#N)C#N (stereo unspecified),24.7,0.3,33.2,i,33.3*
Cc1ccc(-c2csc3nc4c5ccccc5c(NCCCN(C)C)nn4c(=O)c23)cc1,-6.8,38.9,-4.7,+,3.1
